Compounds with a hit are over-represented: about 12% of the library has one in this group of screens.
L major viab: Leishmania major promastigote growth inhibition, primary screen. Leishmania major promastigotes, resazurin fluorescence viability. inhibition, % at 10 µM. hit rate 9% among 200,000. AID 1063, 2008; in the data active = inhibition above about 50%;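 note: promastigotes grown with compound for 44 hours at 28 °C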
Cl transport mod: KCC2 cotransporter modulators, thallium flux, primary screen, cell-based, HEK293 KCC2, FluoZin-2 fluorescence, MLSMR; Solute carrier family 12 member 5 (Homo sapiens), Q9H2X9; KCC2 cells, thallium flux FluoZin-2 fluorescence; B-score of Tl+ flux slope (higher = more flux/activation; lower = inhibition) at 10 µM; hit rate 2.2% among 190,000; AID 1456, 2008;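 active = thallium flux slope and its plate-corrected score both differing from the plate sample mean at a set confidence after two filtering rounds, in either direction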;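 note: slope of fluorescence scaled to starting intensity during 10 to 20 s after thallium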
WT yeast gro inh: growth inhibition of WT strain, primary screen, mitochondrial fusion inhibitor project, WT and mutant strains, chemical genetic; mitochondrial fusion phenotypic screen; inhibition, % at 10 µM; hit rate 2.1% among 190,000; in the data active = inhibition above about 58%; tested in S. cerevisiae
ROMK primary: ROMK potassium channel modulators, primary screen, cell-based, thallium flux, MLSMR library. Tet-inducible ROMK, thallium flux fluorescence; actives lie on both sides. B-score at 10 µM. hit rate 2% among 130,000. AID 1918, 2009;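 active = signal ratio slope over the read window, or its plate-corrected B-score, at least 3 SD from the plate mean, either direction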;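 note: B-score of the F/F0 ratio slope over 7 to 12 s after thallium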
Target sequence (P48048 whole entry, looked up): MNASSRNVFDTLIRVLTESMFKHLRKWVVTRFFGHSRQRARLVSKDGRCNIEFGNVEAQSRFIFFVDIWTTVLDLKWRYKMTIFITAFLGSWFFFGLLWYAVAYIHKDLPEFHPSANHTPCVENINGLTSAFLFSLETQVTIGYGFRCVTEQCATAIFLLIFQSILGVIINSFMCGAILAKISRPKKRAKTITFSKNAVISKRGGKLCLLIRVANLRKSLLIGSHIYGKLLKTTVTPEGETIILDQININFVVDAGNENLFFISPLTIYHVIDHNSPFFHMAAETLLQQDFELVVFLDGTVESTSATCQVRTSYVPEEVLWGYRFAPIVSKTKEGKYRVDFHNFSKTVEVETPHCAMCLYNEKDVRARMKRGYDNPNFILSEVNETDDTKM
Diaph inh CS: diaphorase inhibitors and chemical oxidizers, primary screen, counter-screen for diaphorase-coupled primary assays, biochemical, uHTS, resorufin fluorescence. diaphorase resazurin-to-resorufin fluorescence, NADH, 16 min; bacterial (C. kluyveri) enzyme, not human. inhibition, % at 20 µM. hit rate 0.69% among 190,000;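 active = primary screen inhibition at 20 µM above a set limit, cut at about 50% in these data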;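 note: plate controls were DMSO with full reaction for no effect and wells lacking NADH for full effect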
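System: Bacterial diaphorase enzyme (C. kluyveri) | Incubation: 16-min room-temperature incubation before reading | Benchmarks: No-NADH positive control and DMSO neutral control | Measured by: Resorufin fluorescence 544/590 nm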
Diaph act CS: compounds boosting diaphorase resazurin reduction – biochemical, uHTS, resorufin fluorescence, counter-screen for diaphorase-coupled primary assays, primary screen; Diaphorase/resazurin coupled assay, 16 min; hits give high values; 1 = vehicle wells, 0 = NADH-free wells; activation factor at 20 µM; hit rate 0.005% among 190,000;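 active = diaphorase activity raised at least twofold by the compound at 20 µM; inactive = activation factor below 2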
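test system = bacterial diaphorase enzyme (C. kluyveri) | quantity = enzyme 0.07 U/mL final | reagent = NADH substrate 0.114 mM plus resazurin dye 0.1 mM, final | incubation = 16 min enzyme reaction, ambient temperature | buffer or medium = HEPES pH 7.4 buffer with MgCl2 and Tween 20 | signal = fluorescence of resorufin, 544 nm excitation, 590 nm emission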
ROMK retest: ROMK channel modulator hit retest, confirmation, cell-based, thallium flux, duplicate, resupplied hits | shares compounds with ROMK primary | normalized thallium flux (F/F0 slope) at 10 µM | fluorescence ratio; hits give low values | hit rate 54% among 3,000;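 active = Flux at 10 µM at least 3 SD below or above vehicle control mean in one or both replicates; inconclusive = no clear call, values can overlap the other calls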
* hit, by the source's call; i = inactive; ? = inconclusive; nt = no result given.

SMILES	L major viab	Cl transport mod	WT yeast gro inh	ROMK primary	Diaph inh CS	Diaph act CS	ROMK retest
CCCCN(CC)C(=O)CSc1nc2c(sc(=S)n2-c2ccc(OCC)cc2)c(=O)[nH]1	-4	-1.2	1	2.8*	72*	0.3	?
O=C(COc1ccc(Oc2ccccc2)cc1)NCc1cn2ccccc2n1	3	-0.15	-10	2.9*	-4	1	0.081
Cc1n[nH]c(=S)n1/N=C/c1ccccc1	-9	0	0	-0.49	19	0.8	nt
O=C(NCCN1CCN(c2ccccc2)CC1)c1cccn2c(=O)c3ccccc3nc12	3	-1.2	5	0.64	13	0.9	nt
COc1ccc(C(=O)Nc2ccc(N3CCN(C(=O)c4ccccc4)CC3)cc2)cc1[N+](=O)[O-]	14	-0.99	22	0.88	4	1	nt
Cc1cc(C)n(-c2cc(N3CCN(S(=O)(=O)c4ccc(Br)cc4)CC3)ccc2[N+](=O)[O-])n1	29	-1.3	17	nt	31	0.7	nt
Cc1oc2c(CN3CCCC3)c(O)ccc2c(=O)c1Oc1ccccc1Br	49	-0.22	5	0.031	7	0.9	nt
CC(c1ccccc1)N1C(=O)CC(Sc2ncccc2C(=O)O)C1=O (stereo not given)	-7	0.05	18	0.9*	7	0.9	0.087
Cc1ccc(C(=O)N/C(=C\c2ccc(-c3ccc([N+](=O)[O-])cc3)o2)C(=O)NC2CCS(=O)(=O)C2)cc1 (stereo not given)	-2	-0.67	0	nt	14	0.9	0.047*
Cc1cccc(C(=O)Oc2ccccc2/C=N/NC(=O)c2ccc(NC(=O)C(C)(C)C)cc2)c1	23	-1.1	11	-0.66	15	0.9	nt
Cc1c(CCOC(=O)CC23CC4CC(CC(C4)C2)C3)sc[n+]1CC(=O)c1ccc(Br)cc1	33	0.86	-7	-6*	-7	1.1	0.045*
Cc1ccccc1NC1=NC(=S)N(CC(N)=O)C12CCOC(C)(C)C2 (stereo not given)	nt	1	nt	nt	nt	nt	nt
Cc1cccc2c3nc4ccccc4nc3n(CCCN3C(=O)c4ccccc4C3=O)c12	2	0.17	7	nt	22	0.8	0.065*
O=C(NCc1ccccc1)N1CCC(n2cnc3cc(F)ccc32)CC1	6	0.08	9	nt	6	0.9	0.069*
CCOC(=O)COc1cccc2c(=O)n(CC(=O)NCc3ccccc3)ccc12	nt	0.57	nt	4.7*	nt	nt	0.088
CC1=CC(C)(C)N(C(=O)CNC2CCCCC2)c2cc(C)ccc21	22	0.41	6	-7.1*	17	0.8	0.051*
Cc1nn(C)cc1CN(C)Cc1c(C(=O)N(C)Cc2ccccc2)nc2ccccn12	3	0.2	-7	0.3	5	1	nt
CCOC(=O)c1ccccc1NC(=O)Cn1c(-c2nonc2N)nc2ccccc21	10	-0.96	14	4.4*	24	0.8	0.087
CCOC(=O)C1(CCOc2ccccc2)CCN(Cc2cccs2)CC1	43	nt	9	-1.2	2	1	nt
CC(N=C1CC(C)(C)CC(=O)/C1=C(/O)CCCN1C(=O)c2ccccc2C1=O)C(=O)O (stereo not given)	-4	-0.66	4	1.2	2	1	nt
Cc1cc(=O)[nH]c(SCC(=O)Nc2nc3ccccc3s2)n1	1	-1.1	-5	0.052	11	0.9	nt
Cc1oc(/N=C/c2ccc(O)cc2O)c(C#N)c1C	-6	-0.41	8	-0.28	15	0.9	nt
Cc1ccc(N/C=C(\C#N)S(=O)(=O)c2ccccc2)cc1	8	0.82	-20	2.5*	7	0.9	0.078
Cc1ccc(N2CC(C(=O)Nc3cc(C)on3)CC2=O)cc1 (stereo not given)	-2	0.85	8	nt	19	0.8	nt
Cc1cc(C)nc(SCC(=O)c2cc3ccccc3oc2=O)n1	-6	-0.26	-3	-4.1*	6	0.9	0.06*
SMILES	L major viab	Cl transport mod	WT yeast gro inh	ROMK primary	Diaph inh CS	Diaph act CS	ROMK retest
CCOC(=O)c1c(C)n(-c2ccc(C)cc2)c2ccc(OCC(O)CNCCCO)cc12 (stereo not given)	80*	-0.061	33	-3.6*	-7	1.1	0.053*
O=[N+]([O-])c1cc(S(=O)(=O)NC2=NCCCCC2)ccc1NCC1CCCCC1	4	-0.2	38	-7.6*	28	0.7	0.059*
Fc1ccc(NC(=S)NCc2cccnc2)cc1	13	0.065	-6	0.29	5	0.9	nt
CC(=O)Nc1ccc(S(=O)(=O)Oc2ccc(/C=C3\SC(N)=NC3=O)cc2)cc1	2	2	-5	0.18	18	0.8	nt
CC(C)CNC1=C(C(=S)Nc2ccccc2)C(=O)CC(C)(C)C1	7	-1.3	51	0.23	24	0.8	nt
CCCNC(=O)COc1nc2ccccc2nc1N1CCOCC1	-1	-0.35	-5	1.9	6	0.9	nt
CCOc1ccc(C/C(N)=N/n2cnnc2)cc1	-5	-0.28	-18	1.2	7	0.9	nt
CCOc1ccc(NC(=O)C2CC(=O)OC2c2ccccc2)cc1 (stereo not given)	-7	-0.097	-6	-1.3	2	1	nt
Cc1ccc(NC(=O)NCC2CCN(Cc3cc(C)ccc3Cl)CC2)c(C)c1	25	0.021	11	-3.8*	-2	1	0.054*
Cc1cccn2c(=O)c(C=O)c(N3CCCCCC3)nc12	-3	-2.2	17	2.1*	-3	1	0.074
COc1ccc2c(C#N)c3ccccn3c2c1	9	-1.7	-3	-3.1*	37	0.6	0.045*
O=C(CSc1c2c(nc3cc(Cl)ccc13)CCCC2)NCCCN1CCOCC1	32	0.57	2	-1.8*	22	0.8	0.081
CCC(=O)Oc1ccc2c(c1)O/C(=C\c1ccco1)C2=O	nt	i	nt	-7.4*	nt	nt	0.051*
CCc1c(C)nc(N)n2c(SCC(=O)Nc3ccccc3)nnc12	-1	0.56	-16	nt	9	0.9	nt
CCOC(=O)CSc1nc2cc3c(cc2cc1CC)OCCO3	0	-0.72	39	nt	20	0.8	nt
O=C(Nc1cccc(F)c1)c1ccc(-c2ccccc2C(F)(F)F)o1	4	0.35	53	0.77	18	0.8	nt
CCOC(=O)c1cnc2cc(-c3ccc(C)cc3)nn2c1-c1ccccc1	5	-1.1	-2	nt	20	0.8	nt

Screens as filed in PubChem BioAssay.
